Measurements gathered from unrelated publications.
Protocols differ between the studies behind these lines.
Target: Serine/threonine-protein kinase 38-like (STK38L, Homo sapiens, UniProt Q9Y2H1)

| SMILES | read-out | action | method | cells | tested at | quantity | value |
| --- | --- | --- | --- | --- | --- | --- | --- |
| Cn1c2c(c3ccc(Cl)c(Cl)c31)C(C#N)C1(CCNCC1)NC2=O (racemic) | thermal stability | – | DSF | – | 10 µM | ΔTm | -0.2 °C |
| COCCOc1nc(-c2ccc(Cl)nc2)nc2c1CN(C(=O)c1ncn3ccccc13)CC2 | cell-free assay | – | competition with immobilised ligand | – | 0.1 µM | remaining binding | 100% |
| CCN1CCN(Cc2ccc(NC(=O)c3ccc(C)c(Oc4ccnc5[nH]ccc45)c3)cc2C(F)(F)F)CC1 | target engagement in cells | inhibitor | chemoproteomics | Huh-7 | 10 µM | inhibition | -12.7% |
| COc1cc(Cl)c(C(=O)N[C@@H](CN[C@H]2CC[C@@H](N)CC2)Cc2ccc(C#N)cc2)cc1-c1ccc(CN[C@H](C)c2ccc(C)cc2)o1 | enzyme activity | inhibitor | – | – | 1 µM | remaining activity | 91% |
| CCN1CCC2(CC1)NC(=O)c1c(c3ccc(Cl)c(Cl)c3n1C)C2C#N (racemic) | thermal stability | – | DSF | – | 10 µM | ΔTm | 0 °C |
| O=C(Nc1cnn(-c2csc(C(=O)NC3COC3)c2)c1)Nc1c(F)cccc1Cl | enzyme activity | inhibitor | – | – | 5 µM | remaining activity | 94.8% |
| CNc1cc(Oc2cc(C(=O)Nc3cc(N4CCN(C)CC4)cc(C(F)(F)F)c3)ccc2C)ncn1 | target engagement in cells | inhibitor | chemoproteomics | Huh-7 | 1 µM | inhibition | -35.6% |
| CC(C)(O)[C@H]1CC[C@H](Nc2ccc3ncc(-c4cccc(C(F)(F)F)c4)n3n2)CC1 | enzyme activity | inhibitor | – | – | 1 µM | remaining activity | 91.9% |
| CN(C)c1ncnc(-c2ccc3nc(Nc4cc(CN5CCN(C(=O)CC(F)(F)F)CC5)ccn4)[nH]c3c2)c1Cl | cell-free assay | – | competition with immobilised ligand | – | 1 µM | remaining binding | 74% |
| N#CC1c2c([nH]c3c(Cl)c(Cl)ccc23)C(=O)NC12CCCCC2 (racemic) | thermal stability | – | DSF | – | 10 µM | ΔTm | 0.2 °C |
| O=c1nc(-c2ccccn2)sc2ccccc12 | binding | – | competition with immobilised ligand | – | 1 µM | remaining binding | 66% |
| Cn1c2c(Cl)c(Cl)ccc2c2cc(N)[nH]c(=O)c21 | thermal stability | – | DSF | – | 10 µM | ΔTm | 0.3 °C |
| Cc1ccc(C(=O)Nc2ccc(CN3CCN(C)CC3)c(C(F)(F)F)c2)cc1C#Cc1cnc2cccnn12 | enzyme activity | – | – | – | 23.5 nM | remaining activity | 99% |
| Cc1nc(N2CC[C@@H](O)C2)ncc1-c1cc(C(F)(F)F)cc2[nH]ncc12 | binding | – | competition with immobilised ligand | – | 1 µM | remaining binding | 87% |
| Cn1c2c(c3ccc(Cl)c(Cl)c31)C(C#N)C1(CCN(C(=O)OC(C)(C)C)CC1)NC2=O (racemic) | thermal stability | – | DSF | – | 10 µM | ΔTm | -0.1 °C |
| COc1cc(-c2cc(-c3ccc(N4CCNCC4)cc3)cnc2C)cc(OC)c1OC | enzyme activity | inhibitor | – | – | 1 µM | inhibition | 0% |
| CS(=O)(=O)c1cc(C2(NC(=O)c3cncc4c3cnn4-c3ccc(F)cc3)CC2)ccn1 | cell-free assay | – | competition with immobilised ligand | – | 1 µM | remaining binding | 34% |
| Cn1c2c(c3ccc(Cl)c(Cl)c31)C(C#N)C(C)(C)NC2=O (centres unmarked) | thermal stability | – | DSF | – | 10 µM | ΔTm | -0.1 °C |
| O=C(O)[C@@H]1[C@@H](Cn2nnc3ccccc3c2=O)CC[C@H]1C(=O)c1ccc(OCCC2CCOCC2)cc1 | binding | – | competition with immobilised ligand | – | 1 µM | remaining binding | 100% |
| CN1CC(Oc2cnc(C#N)cc2-c2ccn3nc(NC(=O)C4CC4)cc3c2)C1 | enzyme activity | inhibitor | – | – | 1 µM | inhibition | 27% |
